ChEMBL document CHEMBL4177645, “Exploration of multi-target potential of chromen-4-one based compounds in Alzheimer's disease: Design, synthesis and biological evaluations” (Bioorg Med Chem, 2017)
Activity calls are given as the source filed them. The calls are words filed in the database; no cut-off is given here.

How the values were obtained:
Acetylcholinesterase = molecular target: T1, Acetylcholinesterase (Rattus norvegicus, UniProt P37136); test: Inhibition of rat brain AChE using acetylthiocholine iodide as substrate by spectroscopic method
T1 sequence (P37136 whole entry): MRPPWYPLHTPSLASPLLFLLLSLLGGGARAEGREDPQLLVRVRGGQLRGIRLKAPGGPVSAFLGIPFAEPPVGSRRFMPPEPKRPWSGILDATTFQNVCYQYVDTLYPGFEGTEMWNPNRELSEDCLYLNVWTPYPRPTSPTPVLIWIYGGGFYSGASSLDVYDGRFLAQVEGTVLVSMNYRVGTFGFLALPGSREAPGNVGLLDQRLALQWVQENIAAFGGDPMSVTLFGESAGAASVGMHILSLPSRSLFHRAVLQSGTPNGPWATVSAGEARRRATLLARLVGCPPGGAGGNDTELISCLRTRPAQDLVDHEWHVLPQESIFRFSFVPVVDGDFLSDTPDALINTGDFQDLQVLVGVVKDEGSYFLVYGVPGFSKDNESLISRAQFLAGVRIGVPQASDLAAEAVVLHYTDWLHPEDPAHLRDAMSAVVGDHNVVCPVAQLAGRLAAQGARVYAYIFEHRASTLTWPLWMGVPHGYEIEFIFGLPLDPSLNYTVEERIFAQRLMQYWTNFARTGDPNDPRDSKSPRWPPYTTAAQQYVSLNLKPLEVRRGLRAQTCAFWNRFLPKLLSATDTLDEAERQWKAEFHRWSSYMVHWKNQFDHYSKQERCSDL

[1] = Anti-glycosylation activity using BSA assessed as inhibition of AGE formation measured after 30 hrs by fluorescence spectrophotometric method; format: functional
Summary of the method: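 Glucose-mediated glycation of protein with fluorescent AGE read-out at 370 nm excitation / 440 nm emission. Test compounds dissolved in DMSO at different concentrations. Aminoguanidine positive control. Run in triplicate.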

Mus musculus [2] = test: Reversal of scopolamine-induced memory impairment in Swiss albino mouse assessed as attenuation of scopolamine-induced amnesia at 2 mg/kg, ip administered 30 mins prior to scopolamine challenge measured on day 4 by Morris water maze test; format: functional, organism-based
Summary of the method: (§1)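 Swiss albino mice of either sex (20–25 g), five per group. Scopolamine 0.5 mg/kg; agent (2, 5, 10 mg/kg, i.p.) given 30 min before scopolamine ahead of each of the first four trials. Morris water maze: escape latency on days 1–4, time in target quadrant on day 5. Vehicle 10% DMSO. Mean ± SD, two-way ANOVA with Tukey test.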

Mus musculus [3] = test: Antialzheimer activity in Swiss albino mouse brain assessed as reversal of scopolamine-induced reduction in GSH levels at 10 mg/kg, ip (reference value: 21.3 +/- 0.81); format: functional
Summary of the method: (§2)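 Swiss albino mice of either sex (20–25 g), five per group, given scopolamine 0.5 mg/kg with test agent i.p. 30 min before scopolamine. After the water maze protocol, cortex and hippocampus were homogenized in ice-cold phosphate buffer pH 7.4 and spun 14,500 rpm, 15 min, 4 °C. Supernatant used for TBARS (Ohkawa) or reduced GSH (Beutler). Mean ± SD.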

Mus musculus [4] = test: Reversal of scopolamine-induced memory impairment in Swiss albino mouse assessed as attenuation of scopolamine-induced decreased time spent in target quadrant at 2 to 10 mg/kg, ip administered 30 mins prior to scopolamine challenge measured on day 5 by Morris water maze test
Mus musculus [5] = test: Antialzheimer activity in Swiss albino mouse brain assessed as reversal of scopolamine-induced […] assessed per mg protein at 10 mg/kg, ip (reference value: 1.25 +/- 0.04 nM/min/mg) by spectrophotometric analysis; format: functional
Mus musculus [6] = test: Antialzheimer activity in Swiss albino mouse brain assessed as reversal of scopolamine-induced reduction in GSH levels at 5 mg/kg, ip (reference value: 21.3 +/- 0.81); format: functional; summary of the method: as §2
Mus musculus [7] = test: Reversal of scopolamine-induced memory impairment in Swiss albino mouse assessed as attenuation of scopolamine-induced […] time at 2 to 10 mg/kg, ip administered 30 mins prior to scopolamine challenge measured on day 4 by Morris water maze test; format: functional, organism-based; summary of the method: as §1
Mus musculus [8] = test: Antialzheimer activity in Swiss albino mouse brain assessed as reversal of scopolamine-induced […] assessed per mg protein at 5 mg/kg, ip (reference value: 1.25 +/- 0.04 nM/min/mg) by spectrophotometric analysis; format: functional
Mus musculus [9] = test: Antialzheimer activity in Swiss albino mouse brain assessed as reversal of scopolamine-induced […] level at 10 mg/kg, ip (reference value: 26.51 +/- 0.79 nM/mg); format: functional; summary of the method: as §2
[10] = molecular target: T2, Acetylcholinesterase (Rattus norvegicus) (UniProt P37136); test: Potency index, ratio of donepezil IC50 to compound IC50 for inhibition of rat brain AChE
T2 sequence (whole entry): T1 sequence (P37136 whole entry)

[11] = molecular target: T2, Acetylcholinesterase (Rattus norvegicus); test: Mixed type inhibition of rat brain AChE at 0.01 to 0.1 uM using increasing concentration acetylthiocholine iodide as substrate by Lineweaver-Burk plot analysis
Mus musculus [12] = test: Antialzheimer activity in Swiss albino mouse brain assessed as reversal of scopolamine-induced […] level at 5 mg/kg, ip (reference value: 26.51 +/- 0.79 nM/mg); format: functional; summary of the method: as §2

SMILES | IC50 (Acetylcholinesterase) [nM] | IC50 [1] [µM] | other results
COc1cc(-c2cc(=O)c3ccc(O)cc3o2)cc(OC)c1OC | 44.2 | 51.4 | 
COc1cc2c(cc1OC)C(=O)C(CC1CCN(Cc3ccccc3)CC1)C2 (centres undefined) |  |  | Activity (Mus musculus [2]): Active
N=C(N)NN [PIMAGEDINE] |  | 40.1 | 
COc1cc(-c2cc(=O)c3ccc(OCCCN4CCC(C)CC4)cc3o2)cc(OC)c1OC | 6.12 | 41.8 | 
COc1ccc(-c2cc(=O)c3ccc(O)cc3o2)cc1OC | 37.3 | 47.4 | 
COc1ccc(-c2cc(=O)c3ccc(OCCCCCCN4CCC(C)CC4)cc3o2)cc1 | 48.1 | 57.2 | 
COc1ccc(-c2cc(=O)c3ccc(OCCCN4CCC(C)CC4)cc3o2)cc1OC | 6.48 | 47.7 | 
COc1cc(-c2cc(=O)c3ccc(OCCN4CCC(C)CC4)cc3o2)cc(OC)c1OC | 5.87 | 37.1 | Activity (Mus musculus [3]): 36.8 nM/mg; Activity (Mus musculus [4]): Active; Activity (Mus musculus [5]): 0.85 nmol/min/mg; Activity (Mus musculus [6]): 31.7 nM/mg; Activity (Mus musculus [7]): Active; Activity (Mus musculus [8]): 0.97 nmol/min/mg; Activity (Mus musculus [9]): 17.6 nM/mg; Ratio IC50 [10]: 2; inhibition [11]: Active; Activity (Mus musculus [12]): 20.14 nM/mg
COc1ccc(-c2cc(=O)c3ccc(OCCCCN4CCC(C)CC4)cc3o2)cc1 | 13.5 | 48.2 | 
COc1ccc(-c2cc(=O)c3ccc(O)cc3o2)cc1 | 35 | 42 | 
COc1ccc(-c2cc(=O)c3ccc(OCCCN4CCC(C)CC4)cc3o2)cc1 | 7.7 | 42.6 | 
COc1ccc(-c2cc(=O)c3ccc(OCCN4CCC(C)CC4)cc3o2)cc1OC | 6.77 | 42.1 | 
COc1ccc(-c2cc(=O)c3ccc(OCCCCCN4CCC(C)CC4)cc3o2)cc1 | 15.6 | 55.1 | 
